PubChem BioAssay AID463202 (Sanford-Burnham Center for Chemical Genomics, 2010)
The source made the active and inactive calls.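 The calls were made as follows: active = inhibition above 50% relative to controls in each of two repeat datasets, tested at 10 µM; inactive = the rest.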

target: Vasopressin V2 receptor (Homo sapiens) (UniProt P30518); assay: blockade of AVPR2 arrestin recruitment – imaging, beta-arrestin-GFP, U2OS, antagonist mode, selectivity assay for GPR35 antagonist project, SAR follow-up (AID 463202); conditions: U2OS AVPR2 beta-arrestin-GFP translocation imaging; at 10 µM; stronger effect = higher value
Method in brief: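 Material: U2OS cells expressing human vasopressin V2 receptor and GFP-β-arrestin; also added: 16 nM vasopressin agonist; dosing: single compound dose of 10 µM; times: 15 min compound pre-incubation, then 40 min agonist exposure; measured by: 40x fluorescence imaging, wavelet analysis of GFP-β-arrestin spots; read-out basis: percent activity from aggregate counts, scaled between vasopressin controls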

Vasopressin V2 receptor (Homo sapiens), sequence (P30518 whole entry, looked up): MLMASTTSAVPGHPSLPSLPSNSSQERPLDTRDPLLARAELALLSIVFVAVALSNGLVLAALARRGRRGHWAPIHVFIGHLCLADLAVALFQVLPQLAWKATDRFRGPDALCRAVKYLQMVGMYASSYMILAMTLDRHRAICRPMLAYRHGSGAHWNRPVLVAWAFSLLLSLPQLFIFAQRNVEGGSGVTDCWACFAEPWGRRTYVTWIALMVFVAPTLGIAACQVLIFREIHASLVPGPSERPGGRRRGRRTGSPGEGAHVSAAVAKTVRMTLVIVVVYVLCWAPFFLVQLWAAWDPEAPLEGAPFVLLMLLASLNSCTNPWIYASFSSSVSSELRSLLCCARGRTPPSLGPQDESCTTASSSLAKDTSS

inhibition, inactive:
O=C(Nc1ccc2nc(SCc3ccc(Cl)cc3)sc2c1)c1ccccc1C(=O)N1CCOCC1 -0.8%
CC(/C=C1\SC(=S)N(CCCC(=O)Nc2ccc(C(=O)O)cc2)C1=O)=C\c1ccccc1 18.5%
CC(C)c1ccc(NC(=O)CSc2nc3ccsc3c(=O)n2Cc2ccc(C(=O)O)cc2)cc1 22.9%
COc1ccc(/C=C2\SC(=S)N(CCCC(=O)Nc3ccc(O)cc3)C2=O)cc1 25.3%
O=C(CCCN1C(=O)/C(=C/c2ccc3c(c2)OCO3)SC1=S)Nc1ccc(C(=O)O)c(O)c1 28.4%
COc1ccc(/C=C2\SC(=S)N(CCCC(=O)Nc3ccc(C(=O)O)c(O)c3)C2=O)cc1OC 22.9%
CCOc1ccc(NC(=O)CSc2nc3ccsc3c(=O)n2Cc2ccc(C(=O)O)cc2)cc1 15.5%
O=C(CCCN1C(=O)/C(=C/c2ccccc2)SC1=S)Nc1ccc(C(=O)O)c(O)c1 51.3%
Cc1nc(N2CCC(C)CC2)c2c(C)c(C(=O)Nc3ccc4c(c3)OCCO4)sc2n1 -5.7%
CC(/C=C1\SC(=S)N(CCCC(=O)Nc2ccc(C(=O)O)c(O)c2)C1=O)=C\c1ccccc1 30%
O=C(CCCN1C(=O)S/C(=C/C=C/c2ccccc2)C1=O)Nc1ccc(C(=O)O)cc1 8.9%
COc1cccc(/C=C2\SC(=S)N(CCCC(=O)Nc3ccc(C(=O)O)cc3)C2=O)c1 -2.9%
CCOC(=O)c1ccc(NC(=O)CCCN2C(=O)/C(=C/c3ccc(C)cc3)SC2=S)cc1 28.8%
Cc1c(C(=O)Nc2ccc3c(c2)OCCO3)sc2ncnc(N3CCC(C)CC3)c12 -3.7%
CC(C)(C)c1ccc(OCCC(=O)NCCc2ccc(S(N)(=O)=O)cc2)cc1 12.5%
CCc1ccc(/C=C2\SC(=S)N(CCCC(=O)Nc3ccc(C(=O)O)cc3)C2=O)cc1 -6.8%
Cc1ccc(Cn2ncc3c(N4CCN(c5ccccc5C)CC4)ncnc32)cc1 36.9%
O=C(CCCN1C(=O)/C(=C/c2ccc3c(c2)OCO3)SC1=S)Nc1cccc(C(=O)O)c1 13.2%
COc1ccc(/C=C2/SC(=S)N(CCCC(=O)Nc3ccc(O)cc3)C2=O)cc1 1.8%
O=C(Nc1ccc2nc(SCc3ccccc3)sc2c1)c1ccccc1C(=O)N1CCOCC1 3.3%
O=C(CCCN1C(=O)/C(=C\c2ccccc2)SC1=S)Nc1ccc(C(=O)O)cc1 4.8%
O=C(CCCN1C(=O)/C(=C/c2ccc3c(c2)OCO3)SC1=S)Nc1ccc(C(=O)O)cc1 -6.5%
Cc1ccc(/C=C2\SC(=S)N(CCCC(=O)Nc3cccc(C(=O)O)c3)C2=O)cc1 8.2%
Cc1ccc(/C=C2\SC(=S)N(CCCC(=O)Nc3ccc(O)cc3)C2=O)cc1 9.2%
O=C(CCCN1C(=O)S/C(=C/c2ccccc2)C1=S)Nc1ccc(C(=O)O)cc1 0.7%
Cc1ccccc1N1CCN(c2ncnc3c2cnn3Cc2ccc(Cl)cc2)CC1 7.6%
O=C(CCCN1C(=O)/C(=C\c2ccccc2)SC1=S)Nc1cccc(C(=O)O)c1 15.9%
O=C(CCCN1C(=O)S/C(=C\C=C\c2ccccc2)C1=O)Nc1ccc(C(=O)O)cc1 18.2%
Clc1ccc(Cn2ncc3c(N4CCN(c5ccccc5)CC4)ncnc32)cc1 3.4%
COc1ccc(/C=C2\SC(=S)N(CCCC(=O)Nc3cccc(C(=O)O)c3)C2=O)cc1OC 27.3%
